From PubChem
Most compounds without a hit are left out; they make up all but 4.2% or so of the library.
KCC2 mod – KCC2 cotransporter modulators, thallium flux, primary screen, cell-based, HEK293 KCC2, FluoZin-2 fluorescence, MLSMR; Solute carrier family 12 member 5 (Homo sapiens), Q9H2X9; KCC2 cells, thallium flux FluoZin-2 fluorescence; B-score of Tl+ flux slope (higher = more flux/activation; lower = inhibition) at 10 µM; hit rate 2.2% among 190,000; AID 1456, 2008;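 active = thallium flux slope and its plate-corrected score both differing from the plate sample mean at a set confidence after two filtering rounds, in either direction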;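 note: slope of fluorescence scaled to starting intensity during 10 to 20 s after thallium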
KCNQ1 pot – potentiators or activators of KCNQ1 channel, primary screen, cell-based, thallium flux, high-throughput; CHO-K1 KCNQ1, thallium flux FluxOR fluorescence; stronger effect = higher value; B-score at 10 µM; hit rate 0.35% among 310,000; AID 2648, 2010;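 active = fluorescence ratio B-score, a plate-corrected score, at least three library SD, with initial intensity B-score within 5 SD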
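Test system: CHO-K1 cells stably expressing KCNQ1 / Medium: assay buffer / Also added: depolarizing K+/Tl+ stimulus, K2SO4 and Tl2SO4 each 12.5 mM in 5x stock / Incubation: 90 min dye loading and 20 min compound exposure, both at room temperature / Signal: thallium influx via FluxOR fluorescence, kinetic imaging / Evaluation: B score of baseline-normalized fluorescence ratio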
Mot1-301 SUMO – yeast Mot1-301 growth rescue at high temperature, primary screen, SUMOylation pathway inhibitor project, S. cerevisiae, ATP luminescence, 38.5C; hit rate 1% among 320,000; AID 2716, 2010; growth rescue, % at 18.8 µM; S. cerevisiae Mot1-301 growth rescue; percent above DMSO median, 100 means doubled;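 active = every valid replicate shows activation above 250% relative to neutral control wells; inactive = the rest, any valid replicate at or below 250%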;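 note: OY570 slx delta 5 strain wells were the positive control but not used for scaling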
hERG protect – hERG rescue from dofetilide block, primary screen, cell-based, CHO-hERG, FluxOR thallium flux, dofetilide IC70 | dofetilide IC70 present | AID 1511, 2009 | hit rate 0.51% among 310,000 | activation (rescue from dofetilide block), less the hit threshold, % at 10 µM;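 active = activation above the mean of controls blocked by dofetilide plus 5 SD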;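 note: thallium influx through hERG after potassium depolarization seen as dye fluorescence rise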
Target sequence (Q12809 whole entry, looked up): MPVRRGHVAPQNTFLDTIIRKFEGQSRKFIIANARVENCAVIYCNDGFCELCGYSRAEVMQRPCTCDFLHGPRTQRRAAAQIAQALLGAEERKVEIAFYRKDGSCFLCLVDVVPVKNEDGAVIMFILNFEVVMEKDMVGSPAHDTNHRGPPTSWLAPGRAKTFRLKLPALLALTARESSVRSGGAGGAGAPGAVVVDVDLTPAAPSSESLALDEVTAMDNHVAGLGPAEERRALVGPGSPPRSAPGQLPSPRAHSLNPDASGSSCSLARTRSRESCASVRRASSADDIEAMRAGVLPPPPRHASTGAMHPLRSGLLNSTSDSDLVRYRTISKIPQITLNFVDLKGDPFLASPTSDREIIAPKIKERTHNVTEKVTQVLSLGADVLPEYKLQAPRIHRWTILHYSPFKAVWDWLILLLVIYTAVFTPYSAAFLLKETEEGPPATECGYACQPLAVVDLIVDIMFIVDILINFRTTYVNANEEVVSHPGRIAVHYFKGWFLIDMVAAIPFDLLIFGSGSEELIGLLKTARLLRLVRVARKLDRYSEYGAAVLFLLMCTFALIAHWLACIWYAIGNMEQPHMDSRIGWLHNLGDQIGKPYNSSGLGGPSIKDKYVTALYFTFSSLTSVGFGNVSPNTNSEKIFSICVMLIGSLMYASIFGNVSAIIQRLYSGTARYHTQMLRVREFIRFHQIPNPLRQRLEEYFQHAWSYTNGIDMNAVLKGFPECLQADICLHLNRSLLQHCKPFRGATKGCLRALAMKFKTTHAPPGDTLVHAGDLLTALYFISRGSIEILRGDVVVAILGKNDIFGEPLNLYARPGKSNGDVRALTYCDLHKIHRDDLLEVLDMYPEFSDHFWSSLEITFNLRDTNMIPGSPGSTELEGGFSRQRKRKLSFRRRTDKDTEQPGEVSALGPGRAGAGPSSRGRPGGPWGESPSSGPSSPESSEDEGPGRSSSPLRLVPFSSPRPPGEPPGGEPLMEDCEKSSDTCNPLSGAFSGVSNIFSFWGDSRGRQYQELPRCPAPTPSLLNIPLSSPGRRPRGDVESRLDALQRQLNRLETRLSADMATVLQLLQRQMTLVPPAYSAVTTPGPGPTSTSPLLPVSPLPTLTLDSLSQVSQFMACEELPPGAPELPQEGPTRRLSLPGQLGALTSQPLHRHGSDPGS
KCNQ1 block – inhibitors of human KCNQ1 channel, primary screen, cell-based, thallium flux, high-throughput. Potassium voltage-gated channel subfamily KQT member 1 (Homo sapiens), P51787. CHO-K1 KCNQ1, FluxOR thallium flux fluorescence; stronger effect = higher value. B-score at 10 µM. hit rate 1.3% among 310,000;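 active = compounds whose thallium flux B-score, printed positive for inhibition, exceeds three library SD while starting fluorescence stays within three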;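 note: channel opened by potassium depolarization with thallium stimulus after 20 min compound exposure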
AI-2 QS mod – Vibrio harveyi AI-2 quorum sensing modulators, primary screen, JMH597 strain, luminescence/OD600 ratio; Vibrio harveyi JMH597 AI-2 luminescence/OD600 ratio, 9 h; stronger effect = lower value; strain lacks LuxN and CqsS sensors; 0 = neutral-control median; activity change, % at 7.5 µM; hit rate 0.4% among 300,000; AID 2094, 2009; in the data active = activity change below about -75%, passing the limit was not always enough; inconclusive = no clear call, values can overlap the other calls;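 note: luminescence divided by OD600 gain over 9 h not by final OD600 alone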
KCC2 secondary – KCC2 modulators in sodium-free buffer, confirmation, cell-based, HEK293 KCC2, thallium flux, secondary assay | normalised thallium flux (F/F0 slope) at 10 µM | hit rate 15% among 3,700 | FluoZin2 fluorescence; stronger effect = higher value | shares compounds with KCC2 mod;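 active = thallium flux slope above the same plate's solvent-only control mean plus 3 SD; inconclusive = the two replicate wells disagree; inactive = no significant difference from solvent-only control wells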
KCC2 bumet counter – thallium flux persisting under bumetanide in KCC2 cells, confirmation, counter-screen for KCC2 modulator project, cell-based, HEK293 KCC2, FluoZin2, secondary assay 3; shares compounds with KCC2 mod; HEK293-KCC2 + bumetanide/ouabain; stronger effect = higher value; normalized thallium flux at 10 µM; hit rate 49% among 3,700; AID 1714, 2009;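 active = thallium entry rate above the same plate's blocked-transporter control wells by more than 3 SD; inconclusive = the two repeat wells disagree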;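 note: raw slope of fluorescence over initial fluorescence between 10 and 20 s after thallium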
KCC2 sec2 – KCC2 modulators without ouabain present, confirmation, cell-based, HEK293 KCC2, thallium flux, FluoZin2, secondary assay 2 | shares compounds with KCC2 mod | thallium flux FluoZin2 fluorescence; actives lie on both sides; F/F0 rise rate, 10–20 s post-thallium | normalized thallium flux at 10 µM | hit rate 23% among 3,700;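 active = thallium flux slope more than 3 SD above or below the plate's solvent-only control mean, mostly below; inconclusive = the two repeat wells disagreed; inactive = no significant shift from solvent-only controls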;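 note: raw slope with 0.1% DMSO as baseline and bumetanide as block control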
HEK293 Tl flux – thallium flux modulation in parental HEK cells, confirmation, counter-screen for KCC2 modulator project, cell-based, counterscreen 1; shares compounds with KCC2 mod; HEK293 parental cells, thallium flux FluoZin2, ouabain; baseline-ratio fluorescence slope, 10–20 s after thallium; thallium flux rate (normalised fluorescence) at 10 µM; hit rate 46% among 3,700; AID 1716, 2009;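 active = thallium flux rate significantly above the same plate's solvent-only control wells, beyond their mean plus 3 SD; inconclusive = the two replicate wells gave conflicting results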
KCC2 retest ouab – KCC2 inhibitors and activators, ouabain retest, confirmation, HEK-KCC2 cells. shares compounds with KCC2 mod. HEK293-KCC2, thallium flux FluoZin2 fluorescence; bidirectional: low = inhibitor, high = activator. raw Tl+ flux slope (below DMSO = inhibition, above = activation) at 10 µM. hit rate 48% among 3,700;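 active = thallium flux slope beyond 3 SD from same-plate DMSO control mean in most replicates, usually higher, sometimes lower; inconclusive = repeat tests gave conflicting results; inactive = no significant difference from controls in most replicates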;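 note: slope of initial-normalized fluorescence between seconds 10 and 20 after thallium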
HEK293 Tl flux2 – native HEK Tl+ uptake effects, second counter-screen – HEK cells, counterscreen 2, counter-screen for KCC2 modulator project, confirmation; shares compounds with KCC2 mod; HEK293 parental, thallium flux FluoZin-2 fluorescence slope; thallium flux slope at 10 µM; hit rate 33% among 3,700;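 active = thallium flux slope above the same plate's solvent-control mean plus 3 SD in both duplicate wells; inconclusive = duplicate wells that disagreed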;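 note: run without ouabain in cells lacking the KCC2 cotransporter; slope of fluorescence scaled to its starting value between 10 and 20 s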
* marks the source's active call; other numbers are inactive results.

How did C=CCn1c(SCC(N)=O)nc2scc(-c3ccc(C)o3)c2c1=O do in these assays?
KCC2 mod: 36.9*; KCNQ1 pot: inactive; Mot1-301 SUMO: 5.4; hERG protect: -0.9; KCNQ1 block: inactive; AI-2 QS mod: 33.2; KCC2 secondary: 0.00729; KCC2 bumet counter: 0.0282*; KCC2 sec2: 0.0469*; HEK293 Tl flux: 0.037*; KCC2 retest ouab: 0.0416*; HEK293 Tl flux2: 0.035*

Results for O=c1c2ccccc2nnn1Cc1ccccn1 ?
KCC2 mod: -4.98*; KCNQ1 pot: inactive; Mot1-301 SUMO: -4.5; hERG protect: -5.3; KCNQ1 block: inactive; AI-2 QS mod: 3.3; KCC2 secondary: 0.0106; KCC2 bumet counter: inconclusive; KCC2 sec2: 0.033; HEK293 Tl flux: 0.00759; KCC2 retest ouab: 0.0221; HEK293 Tl flux2: 0.0105

Results for NCCCCCc1nnc(SCC(=O)Nc2cccc(Cl)c2)o1 ?
KCC2 mod: 2.02; KCNQ1 pot: inactive; Mot1-301 SUMO: -4.1; hERG protect: -7.0; KCNQ1 block: inactive; AI-2 QS mod: 21.3

How did CC(=O)NC(C)c1cc(Cl)c2cccnc2c1O (configuration not stated) do in these assays?
Mot1-301 SUMO: -15.5

Results for COc1cc(C(N)=O)cc(Cl)c1OCc1ccccc1 ?
KCC2 mod: 0.0389; KCNQ1 pot: inactive; Mot1-301 SUMO: 12.5; hERG protect: -2.1; KCNQ1 block: inactive; AI-2 QS mod: 15.2

How did O=S1(=O)CCOCCCN1Cc1ccccc1Br do in these assays?
KCNQ1 pot: inactive; Mot1-301 SUMO: 37.2; hERG protect: -9.8; KCNQ1 block: inactive; AI-2 QS mod: 3.1

Results for O=C(OCC(=O)N1CCCc2ccccc21)c1cccc(S(=O)(=O)N2CCc3ccccc32)c1 ?
KCC2 mod: -0.529; KCNQ1 pot: inactive; Mot1-301 SUMO: 3.4; hERG protect: -7.9; KCNQ1 block: inactive; AI-2 QS mod: 5.6

How did COc1ccc(-c2nnc(NC(=O)c3ccccc3C)o2)cc1 do in these assays?
KCC2 mod: 4.49*; KCNQ1 pot: inactive; Mot1-301 SUMO: 29.8; hERG protect: -4.7; KCNQ1 block: inactive; AI-2 QS mod: -60.6; KCC2 secondary: 0.0149*; KCC2 bumet counter: 0.0239*; KCC2 sec2: 0.0308; HEK293 Tl flux: 0.0128*; KCC2 retest ouab: 0.0265; HEK293 Tl flux2: inconclusive

How did CCCCNC(=O)CSc1nc2cc3c(cc2c(=O)n1CCC(=O)NCCc1ccc(OC)c(OC)c1)OCO3 do in these assays?
KCC2 mod: 0.34; KCNQ1 pot: inactive; Mot1-301 SUMO: 15.5; hERG protect: -20.9; KCNQ1 block: inactive; AI-2 QS mod: 9.8

Results for N#C/C(=C\c1ccc(-c2ccccc2[N+](=O)[O-])o1)C(=O)Nc1nc(-c2cccs2)cs1 ?
KCC2 mod: 7.74*; KCNQ1 pot: inactive; Mot1-301 SUMO: -7.3; hERG protect: 12.2*; KCNQ1 block: inactive; AI-2 QS mod: 11.1; KCC2 secondary: 0.0183; KCC2 bumet counter: 0.0268*; KCC2 sec2: 0.0316; HEK293 Tl flux: 0.0174*; KCC2 retest ouab: 0.0219*; HEK293 Tl flux2: 0.0157*

What do the screens show for `O=C(CNC(=O)C1CCCCC1)NCc1ccco1`?
KCNQ1 pot: inactive; Mot1-301 SUMO: -9.5; hERG protect: -3.9; KCNQ1 block: inactive; AI-2 QS mod: 7.2

Results for CC(=O)N/C(=C\c1ccccc1)C(=O)OCC(=O)N(CC(C)C)c1c(N)n(Cc2ccccc2)c(=O)[nH]c1=O ?
KCNQ1 pot: inactive; Mot1-301 SUMO: -17.7; hERG protect: -3.1; KCNQ1 block: inactive

Results for Cc1ccc2c(CC(=O)NCCc3ccc(S(N)(=O)=O)cc3)coc2c1 ?
KCC2 mod: -0.6; KCNQ1 pot: inactive; Mot1-301 SUMO: 12.0; hERG protect: -11.7; KCNQ1 block: inactive; AI-2 QS mod: 13.9

What do the screens show for `O=C(COc1ccc(Cl)cc1)Nc1nnc(-c2ccc3c(c2)CCCC3)o1`?
KCC2 mod: 6.24*; KCNQ1 pot: inactive; Mot1-301 SUMO: 3.4; hERG protect: -2.1; KCNQ1 block: inactive; AI-2 QS mod: 17.8; KCC2 secondary: inconclusive; KCC2 bumet counter: 0.0205*; KCC2 sec2: 0.0368; HEK293 Tl flux: inconclusive; KCC2 retest ouab: 0.0321*; HEK293 Tl flux2: inconclusive
